Results published in the array DNA melting data of Ke et al. (doi:10.1101/2024.01.08.574731).

What was measured:
[1] = folding enthalpy; higher = less favourable; fluorescence melt of hairpins on a sequencing array, two-state fit; conditions: sodium 0.088 M
In short: (§1)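 Cy3 fluorescence of library hairpins on a sequenced MiSeq flow cell, with annealed Cy3 and quencher oligos, was imaged in 50 mM Na-HEPES pH 8.0, 25 mM NaCl in 2.5 °C steps up to 60 °C. Signals were normalised to pre-quench Cy3 and to control variants. Melting temperature and folding enthalpy came from bootstrapped two-state fits, inverse-variance combined over four replicates. Fitted temperatures were raised by 9.35 °C to match UV melts.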

[2] = melting temperature; fluorescence melt of hairpins on a sequencing array, two-state fit, raised by 9.35 °C to match UV melts; conditions: sodium 0.088 M
In short: as §1

| Sequence | folding enthalpy [1] [kcal/mol] | Tm [2] [°C] |
| --- | --- | --- |
| GTACACGAAAGTGCTAC ((((((....))).))) | -15.9 | 39.9 |
| GTACACGAAAGTGGATAC ((((((....)))..))) | -11.8 | 34.5 |
| GTACACGAAAGTGTCTAC ((((((....)))..))) | -10.6 | 35.8 |
| GTACACGAAAGTGTTAC ((((((....))).))) | -12.9 | 42.5 |
| GTACACGAAAGTGTTTAC ((((((....)))..))) | -9.29 | 29 |
| GTACATGAAAATGTAC ((((((....)))))) | -33.9 | 51.2 |
| GTACCACGAAAGTGTTAC (((.(((....))).))) | -24.1 | 39.2 |
| GTACCAGGAAACCAGTAC ((((..(....)..)))) | -11.4 | 24.9 |
| GTACCCGAAAGGGATTAC ((((((....)))..))) | -9.27 | 25.7 |
| GTACCCGAAAGGGGCTAC ((((((....)))..))) | -14.3 | 41.4 |
| GTACCCGAAAGGGGGTAC ((((((....)))..))) | -18.1 | 49.6 |
| GTACCCGAAAGGGTATAC ((((((....)))..))) | -10.4 | 49.4 |
| GTACCCGCGAAAGCGTAC (((..(((....)))))) | -8.05 | 25.7 |
| GTACCGGAAACGGTAC ((((((....)))))) | -36.6 | 64.7 |
| GTACCGGGAAACCGACAC ((..(((....)))..)) | -8.42 | 22.9 |
| GTACCGGGAAACCGGTAC (((((((....))))))) | -29.2 | 68.3 |
| GTACCTGGAAACAGGTAC (((((((....))))))) | -41.8 | 61.9 |
| GTACCTGGAAACGGGTAC (((((.(....).))))) | -41.8 | 50.4 |
| GTACGACGAAAGTCATAC (((.(((....))).))) | -19 | 39.4 |
| GTACGAGAAATCGTAC ((((((....)))))) | -38.2 | 54.3 |
| GTACGAGGAAACCCGTAC (((((.(....).))))) | -30.8 | 46.5 |
| GTACGCCCGAAAGGGTAC (((..(((....)))))) | -11.4 | 33.2 |
| GTACGCCGAAAGGCATAC (((.(((....))).))) | -16.4 | 44.7 |

| Sequence | folding enthalpy [1] [kcal/mol] | Tm [2] [°C] |
| --- | --- | --- |
| GTACGCGAAAGCGCTAC ((((((....))).))) | -13.2 | 42.2 |
| GTACGCGAAAGCGGTTAC ((((((....)))..))) | -8.32 | 32.7 |
| GTACGGGCGAAAGCCTAC (((..(((....)))))) | -8.32 | 30 |
| GTACGTCGAAAGACTAC (((.(((....)))))) | -21.9 | 41 |
| GTACGTGGAAACACACAC ((..(((....)))..)) | -10.8 | 27.4 |
| GTACGTGGAAACACATAC (((.(((....))).))) | -22.1 | 32.7 |
| GTACGTGGAAACGCGTAC (((((.(....).))))) | -32.2 | 52.7 |
| GTACTAGGAAACTAGTGC (.(((((....))))).) | -26.9 | 42.8 |
| GTACTAGGAAACTGGTAC ((((.((....)).)))) | -31.4 | 42.2 |
| GTACTCACGAAAGTGTAC (((..(((....)))))) | -11 | 31.9 |
| GTACTCGAAAGAGGATAC ((((((....)))..))) | -13.2 | 28.5 |
| GTACTCGAAAGAGGTTAC ((((((....)))..))) | -8.46 | 26.6 |
| GTACTCGAAAGAGTTTAC ((((((....)))..))) | -9.32 | 30 |
| GTACTGACGAAAGTCTAC (((..(((....)))))) | -6.65 | 21.8 |
| GTACTGCGAAAGCAATAC (((.(((....))).))) | -21.6 | 37.4 |
| GTACTGCGAAAGCATTAC (((.(((....))).))) | -22.5 | 41.7 |
| GTACTGGCGAAAGCCTAC (((..(((....)))))) | -11 | 26.3 |
| GTACTGGGAAACCAGTGC (.(((((....))))).) | -22.6 | 50.2 |
| GTACTTCGAAAGAATTAC (((.(((....))).))) | -18.6 | 32.2 |
| GTAGAACCGAAAGGTTAC (((..(((....)))))) | -13.3 | 32.5 |
| GTAGAACGAAAGTTGTAC (((.(((....))).))) | -31.7 | 42.8 |
| GTAGAAGGAAACCTCTAC (((((.(....).))))) | -18.1 | 33.4 |
| GTAGAAGGAAACTTCTGC (.(((((....))))).) | -23.1 | 39 |

| Sequence | folding enthalpy [1] [kcal/mol] | Tm [2] [°C] |
| --- | --- | --- |
| GTAGACCGAAAGGTATAC (((.(((....))).))) | -36 | 51.7 |
| GTAGACCGAAAGGTTTAC (((.(((....))).))) | -27.9 | 48.5 |
| GTAGACGAAAGTCACTAC ((((((....)))..))) | -14.2 | 41.1 |
| GTAGACGAAAGTCAGTAC ((((((....)))..))) | -9.2 | 28.6 |
| GTAGACGAAAGTCCTAC ((((((....))).))) | -19.7 | 36.4 |
| GTAGACGAAAGTCGGTAC ((((((....)))..))) | -11.8 | 34.6 |
| GTAGACGAAAGTCGTAC ((((((....))).))) | -23.6 | 49.9 |
| GTAGACGGAAACATCTAC (((((.(....).))))) | -21 | 31 |
| GTAGACGGAAACGTCTGC (.(((((....))))).) | -24.6 | 55.1 |
| GTAGAGGAAACTCTAC ((((((....)))))) | -25.3 | 49.1 |
| GTAGAGTCGAAAGACTAC (((..(((....)))))) | -10.8 | 35.1 |
| GTAGATGGAAACACCTAC ((((.((....)).)))) | -20.9 | 32.9 |
| GTAGCACCGAAAGGTTAC (((..(((....)))))) | -8.52 | 29.2 |
| GTAGCACGAAAGTGGTAC (((.(((....))).))) | -33.7 | 60.9 |
| GTAGCCCGAAAGGGATAC (((.(((....))).))) | -33.7 | 64.3 |
| GTAGCCCGAAAGGGTAC (((.(((....)))))) | -17.7 | 48.6 |
| GTAGCCGAAAGGCGCTAC ((((((....)))..))) | -9.33 | 42.8 |
| GTAGCCGAAAGGCGTAC ((((((....))).))) | -15.7 | 57.5 |
| GTAGCCGAAAGGCTTAC ((((((....))).))) | -10.3 | 43.1 |
| GTAGCCGGAAACGGCTGC (.(((((....))))).) | -15.9 | 60.9 |
| GTAGCGGAAACGCTAC ((((((....)))))) | -30.2 | 65.3 |
| GTAGCGGGAAACCGTTAC (((.(((....))).))) | -30.2 | 47.8 |
| GTAGCTGGAAACAACTAC ((((.((....)).)))) | -27.2 | 35.9 |

| Sequence | folding enthalpy [1] [kcal/mol] | Tm [2] [°C] |
| --- | --- | --- |
| GTAGCTGGAAACAGCTGC (.(((((....))))).) | -26.3 | 55.2 |
| GTAGCTGGAAACGGTTAC (((.(.(....).).))) | -18.7 | 28.9 |
| GTAGGAGGAAACCCCTAC (((((.(....).))))) | -32.4 | 38.3 |
| GTAGGCGAAAGCCATAC ((((((....))).))) | -11.2 | 43.8 |
| GTAGGCGAAAGCCCATAC ((((((....)))..))) | -8.87 | 28.2 |
| GTAGGCGAAAGCCCTTAC ((((((....)))..))) | -9.27 | 37.9 |
| GTAGGCGAAAGCCGATAC ((((((....)))..))) | -10.1 | 41.5 |
| GTAGGCGAAAGCCGTAC ((((((....))).))) | -13 | 57.3 |
| GTAGGCGAAAGCCTGTAC ((((((....)))..))) | -9.44 | 34.6 |
| GTAGGCGGAAACGTCTAC ((((.((....)).)))) | -39.1 | 53.1 |
| GTAGGGGAAACCCTAC ((((((....)))))) | -36.7 | 55.4 |
| GTAGGGGGAAACCCTTAC (((.(((....))).))) | -17.4 | 42 |
| GTAGGTGGAAACACCTAC (((((((....))))))) | -36.7 | 60.5 |
| GTAGTACCGAAAGGTTAC (((..(((....)))))) | -11.1 | 29.8 |
| GTAGTACGAAAGTATTAC (((.(((....))).))) | -31.3 | 41.5 |
| GTAGTAGGAAACTACTGC (.(((((....))))).) | -27.5 | 45.7 |
| GTAGTCCGAAAGGATAC (((.(((....)))))) | -15.8 | 38 |
| GTAGTCGAAAGACTGTAC ((((((....)))..))) | -13.8 | 32.1 |
| GTAGTCGGAAACAACTAC (((((.(....).))))) | -24.5 | 33.6 |
| GTAGTCGGAAACGACCAC ((.((((....)))).)) | -14.5 | 37.4 |
| GTAGTCTCGAAAGAGTAC (((..(((....)))))) | -17.3 | 31.9 |
| GTAGTGAAAACTAC (((((....))))) | -22.3 | 45.1 |
